Experimental findings from ChEMBL document CHEMBL2417486, “Exploring natural product chemistry and biology with multicomponent reactions. 5. Discovery of a novel tubulin-targeting scaffold derived from the rigidin family of marine alkaloids” (J Med Chem, 2013) are described below.

Structures are written as SMILES. In brackets after ≈: the same amount, converted by molar mass. Activity calls are given as the source filed them. The calls are words filed in the database; no cut-off is given here.

In series [1] the test system is HeLa. The series is described as follows: Growth inhibition of human HeLa cells after 48 hrs by MTT assay. The format is functional. The essentials:
(§1)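 Cells seeded at 4 × 10^3 per well, grown 24 h, then treated 48 h at 0.004–100 µM from 100 or 25 mM DMSO stocks. Controls were 0.1% DMSO and phenyl arsine oxide. MTT (5 mg/mL) added for 2 h, formazan dissolved in DMSO, A490 read. […] HeLa/MCF-7 in DMEM, MES-SA lines in RPMI-1640, all with 10% FBS.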
Background: Tetrazolium dyes change colour on reduction, which living cells bring about.

The subject of another series is MCF7. Put plainly: Growth inhibition of human MCF7 cells after 48 hrs by MTT assay. The format is functional. The conditions noted are these: MCF7, 48 h. A digest of the protocol: as §1
Series [2] deals with T1, Tubulin beta (Homo sapiens) (UniProt P68371+Q9H4B7+Q13509+P04350+Q3ZCM7+P07437+Q13885+Q9BVA1+Q9BUF5+A6NNZ2). The series is described as follows: Inhibition of [3H] radiolabelled colchicine binding to tubulin beta (unknown origin) at 5 uM by DEAE-cellulose filter method. The format is protein assay.
The target in series [3] is T1, Tubulin beta (Homo sapiens). The series is described as follows: Inhibition of [3H] radiolabelled colchicine binding to tubulin beta (unknown origin) at 1 uM by DEAE-cellulose filter method. The format is protein assay.
In series [4] the test system is HeLa. Put plainly: Cell cycle arrest in human HeLa cells assessed as accumulation at G2/M phase at 1 uM after 32 hrs using Vybrant Orange staining by flow cytometry relative to control. The format is functional, cell-based. A digest of the protocol: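 HeLa cells at 70–80% confluence were seeded at 2 × 10^5 per well in DMEM/10% FBS with penicillin G and streptomycin, left to adhere overnight, then treated at 1 µM for 32 h (0.1% DMSO control). Washed, trypsinized, stained 30 min at 37 °C with 10 µM Vybrant Orange in medium, then analysed by flow cytometry for DNA content.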

Series [5] is described as follows: Growth inhibition of human UM-SCC-22A cells after 48 hrs by MTT assay. The format is functional.
Series [6] is described as follows: Growth inhibition of human UM-SCC-10B cells after 48 hrs by MTT assay. The format is functional.
The subject of a further series is UMSCC22B. The series is described as follows: Growth inhibition of human UM-SCC-22B cells after 48 hrs by MTT assay. The format is functional.
Series [7] in a line: Growth inhibition of human Hs683 cells after 48 hrs by MTT assay. The format is functional. As to conditions: Hs 683, 48 h.
The nature of series [8]: Growth inhibition of human UM-SCC-10A cells after 48 hrs by MTT assay. The format is functional. As to conditions: UMSCC-10A.
The test system of the next series is B16-F10. Put plainly: Growth inhibition of mouse B16F10 cells after 48 hrs by MTT assay. The conditions noted are these: B16-F10, 48 h. The format is functional.
The subject of the next series is SK-MEL-28. The series is described as follows: Growth inhibition of human SK-MEL-28 cells after 48 hrs by MTT assay. The format is functional. The conditions noted are these: SK-MEL-28, 48 h.
Series [9] is described as follows: Aqueous solubility of the compound by spectrophotometric analysis. The format is physicochemical. The essentials: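 Compound dispersed in ultrapure water at >0.5 mg/mL; supernatant centrifuged repeatedly until no pellet remained, then diluted 1:2 (solution:DMSO). Concentration read from absorbance at peak 335–336 nm against a calibration line made in 1:2 water/DMSO, and corrected for the DMSO dilution.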

Another series deals with A549. The series is described as follows: Growth inhibition of human A549 cells after 48 hrs by MTT assay. The format is functional. As to conditions: A549, 48 h.
Series [10] in a line: Growth inhibition of human U373 cells after 48 hrs by MTT assay. The format is functional, U-373MG ATCC. The conditions noted are these: U373 MG.

For the compound `Nc1ncnc2[nH]c(C(=O)c3ccccc3)c(-c3ccccc3)c12`, the GI50 (usually the concentration that inhibits growth by half) with HeLa [1] was 4.4 µM; in the series with MCF7, 3.9 µM.
With `COc1ccc(-c2c(C(=O)c3ccccc3)[nH]c3[nH]c(=O)[nH]c(=O)c23)cc1`, the GI50 in the series on HeLa [1] was determined as 80 µM; with MCF7, 14 µM.
In the same order, the values of `N#Cc1cccc(-c2c(C(=O)c3ccc(OCc4ccccc4)cc3)[nH]c3ncnc(N)c23)c1` are greater than 100 µM and greater than 100 µM.
On to `COc1ccc(/C=C\c2cc(OC)c(OC)c(OC)c2)cc1O`, for which the inhibition (as a rule, the drop in the measured response relative to a control, in per cent) in series [2] turned out to be 99%; in series [3] it was 89%.
In the case of `COc1cc(-c2c(C(=O)c3ccc(O)cc3)[nH]c3[nH]cnc(=O)c23)ccc1O`, the 50% growth inhibitory concentration (GI50) in the series on HeLa [1] stood at 5 µM; in the series on MCF7, 3 µM.
On to `O=C(c1ccccc1)c1[nH]c2ncnc(-c3ccccc3)c2c1-c1cccnc1`, for which the results for the GI50 in the series with HeLa [1] and with MCF7 were 45 µM and 51 µM, respectively.
In the same order, the values of `O=C(c1ccccc1)c1[nH]c2[nH]cnc(=O)c2c1-c1cccc(Br)n1` are 0.15 µM and 0.135 µM.
As for `O=C(c1ccccc1)c1[nH]c2[nH]cnc(=O)c2c1-c1cccc(Cl)c1`, the figures for the GI50 in the series with HeLa [1] and with MCF7 were 0.1 µM and 0.06 µM, respectively.
For `O=C(c1ccccc1)c1[nH]c2ncnc(-c3ccccc3)c2c1-c1cc(Br)cc(Br)c1` the same measures were 18 µM and 10 µM.
With `O=C(c1ccc(O)cc1)c1[nH]c2[nH]cnc(=O)c2c1-c1ccc(O)cc1`, the GI50 came out at 4 µM in the series on HeLa [1] and 2.8 µM with MCF7.
In the same order, the values of `Nc1ncnc2[nH]c(C(=O)c3ccccc3)c(-c3cc(Br)cc(Br)c3)c12` are greater than 100 µM and greater than 100 µM.
For `COc1cc(-c2c(C(=O)c3ccccc3)[nH]c3[nH]cnc(=O)c23)cc(OC)c1OC` the same measures were 48 µM and 33 µM.
Regarding `O=C(c1ccccc1)c1[nH]c2[nH]cnc(=O)c2c1-c1cncc(Br)c1`, the GI50 in the series on HeLa [1] is 0.08 µM; in series [5] it was 0.12 µM; in series [6], 0.13 µM; in the series with UMSCC22B, 0.02 µM; in series [7] it was 0.02 µM; in series [8] it was 0.09 µM. Besides, the concentration for 50% growth inhibition (GI50) in the series on B16-F10 turned out to be 0.04 µM; in the series on MCF7 it was 0.087 µM; in the series with SK-MEL-28, 0.02 µM; in the series with A549 it was 0.02 µM; in series [10], 0.03 µM. The outcome with HeLa [4] was Active. Moreover, the solubility – broadly, how much of the substance goes into solution per volume – in [9] turned out to be 30 µM (≈ 11.9 µg/mL).
In the case of `O=C(c1ccccc1)c1[nH]c2[nH]cnc(=O)c2c1-c1cccnc1`, the GI50 in the series with HeLa [1] amounted to 0.88 µM; in the series with MCF7 it was 1.26 µM.
For `O=C(c1ccc(Br)cc1)c1[nH]c2[nH]cnc(=O)c2c1-c1cc(Br)cc(Br)c1` the same measures were 2.2 µM and 0.6 µM.
For `O=C(c1ccccc1)c1[nH]c2[nH]cnc(=O)c2c1-c1cccc(I)c1`, the concentration for 50% growth inhibition (GI50) turned out to be 0.2 µM in the series with HeLa [1] and 0.15 µM in the series with MCF7.
In the same order, the values of `COc1cc(-c2c(C(=O)c3ccc(F)cc3)[nH]c3[nH]c(=O)[nH]c(=O)c23)cc(OC)c1OC` are greater than 100 µM and greater than 100 µM.
For `O=C(c1ccc(OCc2ccccc2)cc1)c1[nH]c2[nH]cnc(=O)c2c1-c1ccccc1` the same measures were 0.045 µM and 0.053 µM.
In the same order, the values of `O=C(c1ccc(O)cc1)c1[nH]c2[nH]c(=O)[nH]c(=O)c2c1-c1ccc(O)cc1` are greater than 100 µM and greater than 100 µM.
`Cc1ccc(-c2ncnc3[nH]c(C(=O)c4ccccc4)c(-c4cc(Br)cc(Br)c4)c23)cc1`: the GI50 stood at 9 µM in the series with HeLa [1] and 7 µM in the series on MCF7.
Take `Nc1ncnc2[nH]c(C(=O)c3ccccc3)c(-c3c(Cl)cccc3Cl)c12`: the concentration for 50% growth inhibition (GI50) in the series with HeLa [1] and in the series on MCF7 was greater than 100 µM in each case.
With `Nc1ncnc2[nH]c(C(=O)c3ccccc3)c(-c3cccs3)c12`, the 50% growth inhibitory concentration (GI50) came out at 28 µM in the series with HeLa [1] and 15 µM in the series with MCF7.
For `O=C(c1ccc(O)cc1)c1[nH]c2[nH]cnc(=O)c2c1-c1cc(Br)cc(Br)c1` the same measures were 0.3 µM and 0.26 µM.
For `COc1ccc(C(=O)c2[nH]c3[nH]c(=O)[nH]c(=O)c3c2-c2ccc(OC)cc2)cc1` the same measures were greater than 100 µM and greater than 100 µM.
As to `COc1cc(C(=O)c2[nH]c3[nH]c(=O)[nH]c(=O)c3c2-c2ccc(O)c(OC)c2)ccc1O`, the GI50 in the series with HeLa [1] and with MCF7 was greater than 100 µM throughout.
As for `O=C(c1ccc(O)cc1)c1[nH]c2[nH]cnc(=O)c2c1-c1ccccc1`, the GI50 came to 0.4 µM in the series with HeLa [1] and 0.3 µM in the series on MCF7.
Turning to `COc1cc(-c2c(C(=O)c3ccc(O)cc3)[nH]c3[nH]c(=O)[nH]c(=O)c23)ccc1O`, the concentration for 50% growth inhibition (GI50) in the series with HeLa [1] and with MCF7 was greater than 100 µM each time.
Consider `COc1ccc(C(=O)c2[nH]c3[nH]cnc(=O)c3c2-c2cc(Br)cc(Br)c2)cc1`, for which the GI50 is 0.3 µM in the series with HeLa [1] and 0.11 µM with MCF7.
With `O=C(c1ccccc1)c1[nH]c2[nH]cnc(=O)c2c1-c1c(Cl)cccc1Cl`, the GI50 is 4.9 µM with HeLa [1] and 2.2 µM with MCF7.
In the same order, the values of `O=C(c1ccc(F)cc1)c1[nH]c2[nH]cnc(=O)c2c1-c1cc(Br)cc(Br)c1` are 6.3 µM and 0.8 µM.
In the same order, the values of `O=C(c1ccc(OCc2ccccc2)cc1)c1[nH]c2[nH]cnc(=O)c2c1-c1cc(Br)cc(Br)c1` are 0.4 µM and 0.31 µM.
Consider `COc1cc(-c2c(C(=O)c3ccc(Br)cc3)[nH]c3[nH]c(=O)[nH]c(=O)c23)cc(OC)c1OC`, for which the concentration for 50% growth inhibition (GI50) in the series on HeLa [1] and with MCF7 was greater than 100 µM each time.
For `COc1cc(C(=O)c2[nH]c3[nH]c(=O)[nH]c(=O)c3c2-c2ccc(O)cc2)ccc1O`, the concentration for 50% growth inhibition (GI50) in the series with HeLa [1] and with MCF7 was greater than 100 µM throughout.
For the compound `COc1ccc(-c2c(C(=O)c3ccccc3)[nH]c3ncnc(-c4ccccc4)c23)cc1`, the GI50 in the series with HeLa [1] worked out at 70 µM; in the series with MCF7, 75 µM.
On to `O=C(c1ccccc1)c1[nH]c2[nH]cnc(=O)c2c1-c1cccc(F)c1`, for which the 50% growth inhibitory concentration (GI50) in the series on HeLa [1] is 0.065 µM; in the series on MCF7, 0.07 µM. In addition, the solubility in series [9] amounted to 65 µM (≈ 21.7 µg/mL).
Take `COc1ccc(C(=O)c2[nH]c3ncnc(-c4ccc(OC)cc4)c3c2-c2ccc(OC)cc2)cc1`: the GI50 turned out to be 20 µM in the series with HeLa [1] and 8 µM with MCF7.
For the compound `O=C(c1ccccc1)c1[nH]c2[nH]cnc(=O)c2c1-c1cc(Br)cs1`, the GI50 with HeLa [1] was found to be 43 µM; in the series with MCF7, 56 µM.
In the case of `COc1ccc(C(=O)c2[nH]c3[nH]cnc(=O)c3c2-c2cc(OC)c(OC)c(OC)c2)cc1`, the GI50 was greater than 100 µM in the series with HeLa [1] and 7 µM with MCF7.
`O=C(c1ccccc1)c1[nH]c2[nH]c(=O)[nH]c(=O)c2c1-c1cc(Br)cc(Br)c1`: the concentration for 50% growth inhibition (GI50) is 71 µM in the series with HeLa [1] and 47 µM with MCF7.
In the same order, the values of `O=C(c1ccccc1)c1[nH]c2[nH]cnc(=O)c2c1-c1cccc(O)c1` are 0.86 µM and 1.09 µM.
As to `Nc1ncnc2[nH]c(C(=O)c3ccccc3)c(-c3cncc(Br)c3)c12`, the GI50 in the series on HeLa [1] and with MCF7 was greater than 100 µM each time.
`N#Cc1cccc(-c2c(C(=O)c3ccccc3)[nH]c3[nH]cnc(=O)c23)c1`: the figures for the GI50 in the series on HeLa [1] and in the series with MCF7 were 0.19 µM and 0.25 µM, respectively.
In the same order, the values of `COc1cc(C(=O)c2[nH]c3[nH]c(=O)[nH]c(=O)c3c2-c2cc(OC)c(OC)c(OC)c2)ccc1OCc1ccccc1` are greater than 100 µM and greater than 100 µM.
For `O=C(c1ccccc1)c1[nH]c2[nH]cnc(=O)c2c1-c1cccc(Br)c1` the same measures were 0.13 µM and 0.06 µM.
In the same order, the values of `COc1cc(-c2c(C(=O)c3ccccc3)[nH]c3[nH]cnc(=O)c23)cc(Br)c1OC` are 7.1 µM and 10 µM.
For the compound `COc1cc(-c2c(C(=O)c3ccccc3)[nH]c3[nH]cnc(=O)c23)cc(I)c1OC`, the GI50 was 8.2 µM with HeLa [1] and 40 µM with MCF7.
For `O=C(c1ccccc1)c1[nH]c2[nH]c(=S)[nH]c(=S)c2c1-c1cc(Br)cc(Br)c1` the same measures were greater than 100 µM and greater than 100 µM.
